# Screens from PubChem BioAssay.
# Hits are enriched below; roughly 2.4% of the tested compounds scored in any of these assays.
# LMPTP inh: LMPTP (human) inhibition; recombinant LMPTP-A, OMFP fluorogenic substrate, fluorescence intensity; inhibition, % at 20 µM; actives 0.22% (n = 360,000);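 active means compounds that cut the enzyme signal by at least half of the control window in the single-dose screen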;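 further: plate controls were DMSO wells with enzyme plus substrate for no effect and substrate without enzyme for full effect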
#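 test system = LMPTP-A | amount = 0.625 nM LMPTP-A final | reagent = fluorogenic phosphatase substrate OMFP at 400 µM final | incubation = 50 min at room temperature | benchmarks = no-enzyme low control, uninhibited high control | medium = Bis-Tris pH 6.0, DTT, detergent | signal = fluorescence intensity of OMFP turnover product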
# Scp-1 inhibitor: Scp-1 (human) phosphatase inhibition; Q9GZU7; Recombinant Scp1, phosphopeptide, malachite green phosphate absorbance; actives 0.88% (n = 340,000); inhibition, % at 20 µM; AID 493091;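 active means inhibition above about 50% at 20 µM, limit read from the data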;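 further: plate controls were DMSO wells with enzyme for no effect and wells lacking enzyme for full effect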
#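 Incubation: 45 min enzyme reaction at room temperature / System: truncated SCP-1 phosphatase (76-261aa) / Reagent: Phospho 17-mer peptide substrate / Buffer or medium: Acidic Tris acetate buffer with magnesium and detergent / Signal: absorbance at 630 nm / Doses: one concentration, 20 µM, with 1.0% DMSO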
# NadD inh: NadD (S. aureus) enzyme inhibition; inhibition, % at 20 µM; actives 0.78% (n = 360,000); AID 602399; purified NadD enzyme, colorimetric absorbance read-out; in the data active means inhibition above about 26%
# DNMT1 block: DNMT1 (human) enzyme inhibition; DNMT1 molecular beacon, Hinp1I cleavage, fluorescence; actives 0.83% (n = 360,000); P26358; inhibition (reported as % activation of signal), % at 10 µM; in the data active means inhibition above about 50%
# STEP inh: blocks human striatal-enriched tyrosine phosphatase; recombinant STEP, OMFP fluorogenic substrate, fluorescence; inhibition, % at 20 µM; actives 0.25% (n = 360,000); AID 588621;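 active means inhibition at 20 µM, scaled per plate between control wells, above about 37%, limit read from the data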;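 further: 0% = DMSO with enzyme and substrate and 100% = substrate only without enzyme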
# Target sequence (P54829 whole entry, looked up): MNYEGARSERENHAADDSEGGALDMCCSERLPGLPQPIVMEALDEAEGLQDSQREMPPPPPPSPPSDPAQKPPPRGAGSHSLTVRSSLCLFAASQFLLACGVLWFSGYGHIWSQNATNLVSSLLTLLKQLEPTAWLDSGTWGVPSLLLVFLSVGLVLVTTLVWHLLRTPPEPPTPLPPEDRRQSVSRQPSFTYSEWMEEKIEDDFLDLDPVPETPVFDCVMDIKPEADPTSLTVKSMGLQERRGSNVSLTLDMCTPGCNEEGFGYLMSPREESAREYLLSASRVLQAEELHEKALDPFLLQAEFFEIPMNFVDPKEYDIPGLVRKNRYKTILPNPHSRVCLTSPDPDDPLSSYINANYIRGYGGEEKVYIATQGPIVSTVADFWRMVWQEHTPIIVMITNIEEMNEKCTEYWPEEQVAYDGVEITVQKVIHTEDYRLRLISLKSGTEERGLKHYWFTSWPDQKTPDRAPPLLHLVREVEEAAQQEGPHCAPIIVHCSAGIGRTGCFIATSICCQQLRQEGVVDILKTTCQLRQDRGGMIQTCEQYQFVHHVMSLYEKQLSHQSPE
#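 Assay system: isolated STEP enzyme. Buffer or medium: pH 6.0 Bis-Tris with DTT and Tween 20. Also added: fluorogenic phosphatase substrate OMFP at 25 µM final. Dosing: 20 µM, 1% DMSO. Timing: 20 min reaction, room temperature, in the dark. Measured by: fluorescence intensity, excitation 480 nm, emission 540 nm. Evaluation: normalized % inhibition.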
# SUMO1-SIM PPI: modulators of human SUMO1-mediated protein-protein interactions. actives 0.33% (n = 360,000). inhibition, % at 20 µM. P63165. SUMO1 binding to a labelled peptide, TR-FRET, 1 h. AID 602429; in the data active means inhibition above about 37%
# NadD inh conf: confirmation of Staphylococcus aureus NadD inhibitors | shares compounds with NadD inh | purified S. aureus NadD, colorimetric enzyme assay | inhibition, % at 20 µM | actives 13% (n = 2,000) | AID 624309; in the data active means inhibition mostly above about 42%, no sharp cut-off; inactive means mostly below about 42%
# Active calls of the source: *; . = no result shown.
SMILES,LMPTP inh,Scp-1 inhibitor,NadD inh,DNMT1 block,STEP inh,SUMO1-SIM PPI,NadD inh conf
COc1ccc(Cl)cc1NC(=O)NCCCl,-1,-20,1,1,-1,-3,.
CCOC(=O)C1=C(N)n2c(s/c(=C\c3ccco3)c2=O)=C(C(=O)OC(C)C)C1c1ccco1 (stereo unspecified),1,6,32*,1,1,1,18
Cc1ccccc1OCC(=O)OCC(=O)Nc1ccc2c(c1)OCCO2,1,5,-14,5,0,-7,.
O=C(Nc1ccc(Cl)c(Cl)c1)Nc1ccc([N+](=O)[O-])cn1,3,-11,34*,48,0,3,6
CC(C)COC(=O)C(C#N)c1nc2ccccc2nc1N1CCN(Cc2ccc3c(c2)OCO3)CC1 (stereo unspecified),8,13,31*,-8,7,-3,9
Cc1ccc(N2NC(=O)/C(=C/c3ccc(-c4ccc(Cl)c(C(=O)O)c4)o3)C2=O)cc1C,2,22,3,13,8,-3,.
Cc1ccc(C(=O)Nc2ccc3c(c2)C(=O)NC3=O)cc1,-3,-7,-6,14,-2,-5,.
O=[N+]([O-])c1ccc(N/N=C/c2sc(N3CCOCC3)nc2-c2ccccc2)c(S(=O)(=O)Nc2ccc(Cl)cc2)c1,11,10,58*,3,-8,-18,5
O=C(N/N=C/c1cccnc1)c1ccc(CN2c3cccc4cccc(c34)S2(=O)=O)cc1,10,-1,6,-6,-2,-14,.
O=C(COc1cccc(Cl)c1)Nc1nc(-c2ccc(S(=O)(=O)N3CCOCC3)cc2)cs1,2,-20,32*,-3,2,1,7
Cc1ccc(Cl)cc1Nc1nc(-c2sc(NC(=O)C(C)(C)C)nc2C)cs1,2,14,34*,-38,1,104*,7
Cc1nc(/N=C(\N)NC(=O)N2c3ccccc3Sc3ccccc32)nc2ccccc12,2,19,31*,-5,1,-2,20
CCOc1ccc(OCCC(=O)N(CC)CC(=O)Nc2ccccc2OC)cc1,1,-5,-3,3,1,-2,.
Cc1nn(-c2ccc(Cl)cc2)c(Cl)c1/C=N/NC(=O)c1ccc(NS(=O)(=O)c2cccs2)cc1,5,-14,41*,-11,-2,8,63*
O=C(OCC(=O)c1ccc(Cl)cc1Cl)c1ccc2c(c1)C(=O)N(c1cccc3ncccc13)C2=O,3,5,43*,-5,6,-4,7
Cc1cc(C)n(-c2nc(N(c3ccccc3)c3ccccc3)nc(-n3nc(C)cc3C)n2)n1,30,16,42*,-3,6,-7,22
Oc1ccc2ccccc2c1N=Nc1ccc(F)cc1,3,-10,-8,2,5,-18,.
CCN(CC)S(=O)(=O)c1ccc2c(c1)c(=O)c(C(=O)N1CCc3ccccc3C1)cn2C,-1,-5,3,0,0,9,.
Cc1ccccc1Nc1nc(-c2sc(NC(=O)c3ccco3)nc2C)cs1,1,-4,32*,-28,-3,9,34
CCNC(=O)CC1C(=O)N(c2cccc(OC)c2)C(=O)N1CCOC (stereo unspecified),-1,-5,0,7,0,2,.
COc1ccc(OC)c(CNc2c(C=O)c(=O)[nH]c3ccccc23)c1,-1,-14,-8,-4,0,3,.
O=C(Nc1cccc(S(=O)(=O)N2CCCCC2)c1)c1c2c(nc3ccccc13)CCN(Cc1ccccc1)C2,2,4,30*,11,2,-1,-5
CCOC(=O)C1CCN(S(=O)(=O)c2cccc(-c3csc(C)n3)c2)CC1,-1,-2,-22,-2,2,3,.
COc1ccc(-c2cc(C(=O)Nc3cccc(S(=O)(=O)NCc4ccco4)c3)c3ccccc3n2)cc1OC,2,6,58*,-7,-5,-15,45*
O=C(Nc1ccc(Cl)c(S(=O)(=O)N2CCOCC2)c1)c1ccncc1,-1,6,2,-5,-2,6,.
SMILES,LMPTP inh,Scp-1 inhibitor,NadD inh,DNMT1 block,STEP inh,SUMO1-SIM PPI,NadD inh conf
CN1CCc2c(sc(/N=C/c3c[nH]c4ccccc34)c2C#N)C1,36,-7,44*,-24,-5,-48,-14
COCCCNC(=O)c1cccc(C(=O)NCCCOC)c1,-2,8,0,5,-4,1,.
O=C(COc1ccc(/C=N/NC(=O)c2ccccc2Br)cc1)Nc1ccccc1,0,-8,0,-4,-1,-4,.
CC(C)(C)c1cc(C(=S)N2CCN(CCO)CC2)cc(C(C)(C)C)c1O,0,-6,-5,-6,26,0,.
c1ccc(C(CN2CCCCC2)Oc2ccccn2)cc1 (stereo unspecified),-1,-5,-4,0,-2,-2,.
COc1ccc(-c2nc3c(c(SCC(=O)Nc4cccc(O)c4)n2)Cc2c(CO)cnc(C)c2O3)cc1,21,9,50*,-13,6,20,18
COc1cc(NS(=O)(=O)c2ccc(NC(=S)NC(=O)c3sc4ccccc4c3Cl)cc2)ncn1,0,-1,50*,-2,2,26,14
O=C1OC(c2ccc3ccccc3c2O)(c2ccc3ccccc3c2O)c2ccccc21,4,1,41*,-22,-2,-1,82*
C[C@@]12CCC=C[C@H]1[C@H](c1ccc3ccccc3c1Br)N(Cc1ccccc1)C2=O,3,-11,6,-6,-1,0,.
O=C(c1ccccc1)c1ccc(-n2cnnc2)c([N+](=O)[O-])c1,0,-3,1,-2,3,-35,.
COc1ccc(C(=O)Nc2cccc(-c3cc4ccccc4oc3=O)c2)cc1[N+](=O)[O-],14,24,35*,-9,3,-2,10
O=[N+]([O-])c1ccc(COc2ccc(CNc3ccccc3)cc2)cc1,1,0,14,0,4,-1,.
CC1SC(C)C(=O)N(CC(=O)NC2CCCCC2)C1=O (stereo unspecified),-2,-1,3,2,2,2,.
COc1ccc(CC(N)c2csc(NC(=O)Nc3ccccc3-c3ccccc3)n2)cc1 (stereo unspecified),2,.,31*,-16,3,-49,7
Cc1cc(-c2csc(NC(=O)c3cc4ccccc4o3)n2)c(C)n1C,2,-5,36*,0,0,6,8
